The text below walks through data of paper PMC3309561 (Biochimica et biophysica acta, 2010).

The test system of the data set is 15 base pair duplex DNA. Description: Near-UV circular dichroism / UV absorbance titration of duplex DNA with peptide. Particulars: UV absorbance spectra during titration of duplex DNA, room temperature. Format: binding. In short, it runs like this: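 15 bp duplex DNA at 1.66 µM (typically 1–2 µM) was titrated at room temperature with small additions of a 5 mg/ml peptide stock. UV absorbance was acquired at the same time as the near-UV CD, in a 10 mm cell from 340 to 220 nm, across increasing peptide/DNA molar ratios. Uncorrected spectra show light scattering; zeroed spectra (340 nm) track 260 nm absorbance.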
A general note: Circular dichroism is the unequal absorption of left and right circularly polarised light.

As to “GIGKFLHSAKKFGKAFVGEIMNS-NH2 [Magainin 2 amide]”, the “Turbidity (light scattering) above 310 nm of DNA with peptide” value is given as “absence of turbidity”.
